Reference: ChEMBL document CHEMBL2169850, “3,6-bis(3-alkylguanidino)acridines as DNA-intercalating antitumor agents” (Eur J Med Chem, 2012)
Calls of active or inactive are those of the source. The rule behind the calls is not given here.

Legend:
HL-60 [1] = assay: Cell cycle arrest in human HL60 cells assessed as accumulation at S phase at 5 uM incubated for 72 hrs by flow cytometry (reference value: 40.30 +/- 3.15%); format: functional
HL-60 [2] = assay: Cell cycle arrest in human HL60 cells assessed as accumulation at G2/M phase at 25 uM incubated for 72 hrs by flow cytometry (reference value: 12.68 +/- 3.21%); format: functional
Nucleic Acid [3] = assay: Binding affinity to calf thymus DNA at 9.6 uM by spectrofluorimetric titration assay; format: nucleic-acid assay; details: Bos taurus
Procedure, shortened: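 Fluorescence titration at 25 °C in 0.01 M Tris, pH 7.4. Compound (9.58 × 10^-6 M) was titrated with ctDNA from 0 to 2.57 × 10^-4 M bp, excited at 384 nm, and emission recorded from 400 to 600 nm. K and n were obtained from McGhee–von Hippel fits of Scatchard data.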

HL-60 [4] = assay: Induction of necrosis in human HL60 cells at 5 to 25 uM incubated for 72 hrs by AnnexinV/propidium iodide staining method; format: functional, cell-based
Procedure, shortened: (§1)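 HL-60 cells (1.5 × 10^5) were exposed to compound, then stained 10 min with Annexin V-FITC in HEPES/CaCl2/NaCl binding buffer. Cells were washed, briefly stained with propidium iodide and analysed by flow cytometry for apoptotic and necrotic fractions. Mean ± SD of at least three independent experiments.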

HL-60 [5] = assay: Cell cycle arrest in human HL60 cells assessed as accumulation at G1 phase at 5 uM incubated for 48 hrs by flow cytometry (reference value: 38.29 +/- 0.22%); format: functional
HL-60 [6] = assay: Cell cycle arrest in human HL60 cells assessed as accumulation at G2/M phase at 25 uM incubated for 48 hrs by flow cytometry (reference value: 16.42 +/- 1.03%); format: functional
HL-60 [7] = assay: Antiproliferative activity against human HL60 cells assessed as cell number at 15 uM incubated for 72 hrs by Coulter counting method; format: functional
Procedure, shortened: (§2)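 HL-60 cells in RPMI with 10% heat-inactivated FCS, antibiotics and amphotericin, 37 °C, 5% CO2, seeded in 60 mm dishes. Compound added at 5, 15 or 25 µM for 24, 48 or 72 h. Absolute cell counts taken by Coulter counter and expressed as percentage of untreated control. Mean ± SD of at least three independent experiments; one-way ANOVA with Tukey test, p < 0.05.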

HL-60 [8] = assay: Antiproliferative activity against human HL60 cells assessed as cell number at 15 uM incubated for 48 hrs by Coulter counting method; format: functional; procedure, shortened: as §2
Nucleic Acid [9] = assay: Binding affinity to calf thymus DNA at 6.5 uM by CD spectroscopy; format: nucleic-acid assay; details: Bos taurus
Procedure, shortened: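 CD spectra were recorded in 1 mm quartz cuvettes in 0.01 M Tris, pH 7.4, with 6.52 µM compound and ctDNA. Each spectrum is the mean of three scans after buffer background subtraction.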

HL-60 [10] = assay: Cell cycle arrest in human HL60 cells assessed as accumulation at S phase at 5 uM incubated for 48 hrs by flow cytometry (reference value: 45.29 +/- 1.23%); format: functional
HL-60 [11] = assay: Antiproliferative activity against human HL60 cells assessed as cell number at 25 uM incubated for 24 hrs by Coulter counting method; format: functional; procedure, shortened: as §2
HL-60 [12] = assay: Drug uptake in human HL60 cells with normal morphology at 50 uM incubated for 18 hrs by fluorescence microscopy; format: ADME, cell-based; details: hl-60, 18 h
Procedure, shortened: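 HL-60 cells were treated with 50 µM compound for 18 h, washed with PBS, resuspended in HBSS and mounted as native slides. Cells were imaged by inverted fluorescence microscopy at 40×, with excitation 360/40 and emission 470/40. The fluorescence channel was merged with brightfield images.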

Nucleic Acid [13] = assay: Binding affinity to calf thymus DNA assessed as hypochromacity at 12.8 uM by UV-visible absorption spectroscopy; details: Bos taurus
HL-60 [14] = assay: Cell cycle arrest in human HL60 cells assessed as accumulation at G1 phase at 15 uM incubated for 72 hrs by flow cytometry (reference value: 47.02 +/- 6.19%); format: functional
HL-60 [15] = assay: Induction of apoptosis in human HL60 cells at 5 to 25 uM incubated for 24 hrs by AnnexinV/propidium iodide staining method; format: functional, cell-based
Procedure, shortened: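 HL-60 cells (1.5 × 10^5) were treated at 5–25 µM for 24, 48 or 72 h and harvested. They were stained with Annexin V-FITC for 10 min in HEPES/CaCl2/NaCl binding buffer, washed, briefly stained with PI (1 mg/mL) and analysed by flow cytometry for apoptosis and necrosis. Mean ± SD, n ≥ 3.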

HL-60 [16] = assay: Induction of necrosis in human HL60 cells at 5 to 25 uM incubated for 24 hrs by AnnexinV/propidium iodide staining method; format: functional, cell-based; procedure, shortened: as §1

Row | Structure (SMILES) | Activity (HL-60 [1]) | Activity (HL-60 [2]) | Activity (Nucleic Acid [3]) | Activity (HL-60 [4]) | Activity (HL-60 [5]) | Activity (HL-60 [6]) | Activity (HL-60 [7]) | Activity (HL-60 [8]) | Activity (Nucleic Acid [9]) | Activity (HL-60 [10]) | Activity (HL-60 [11]) | Drug uptake (HL-60 [12]) | Activity (Nucleic Acid [13]) | Activity (HL-60 [14]) | Activity (HL-60 [15]) | Activity (HL-60 [16])
1 | CCCCCCNC(=N)Nc1ccc2cc3ccc(NC(=N)NCCCCCC)cc3nc2c1.Cl.Cl.O | 43.6% | 3.91% | Active | Active | 45.1% | 6.51% | 33.13% | 52.7% | Active | 43.54% | 76.71% | Active | 42% | 70.31% | – | –
2 | CCNC(=N)Nc1ccc2cc3ccc(NC(=N)NCC)cc3nc2c1.Cl.Cl.O | inactive | inactive | – | inactive | inactive | inactive | 84.97% | 80.03% | Active | inactive | 71.98% | – | 23% | inactive | inactive | inactive
